Measurements published in publication PMC3940870 (Nature, 2013).

Key:
[1] = system: P. falciparum schizonts (Dd2), reinvasion of RBCs; experiment: Physical disruption/merozoite release assay; format: cell-based, Plasmodium falciparum; details: ~5×IC50 imidazopyrazine or 1 μM E-64
[2] = system: P. berghei sporozoites expressing luciferase; details: 2.5 mg/kg; stated as known, no reference given; cited from earlier work
[3] = system: P. falciparum NF54 gametocytes; experiment: Gametocyte viability assay; format: cell-based; details: Plasmodium falciparum, NF54, 72 h, read-out: IC50, gametocyte viability
Procedure, shortened: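 NF54 stage III–V gametocytes came from cultures cleared of asexual parasites with 50 mM N-acetyl-D-glucosamine for 3 days, then purified on a discontinuous Percoll gradient. Viability was read by a modified pLDH assay with resazurin substrate after 72-hr exposure. The 9-point series (0.1 nM–1 μM, 0.5 log10 steps) ran in quadruplicate over 2 plates and 2 parasite batches. Controls were 1 μM DHA (MIN) and vehicle (MAX). IC50 came from four-parameter nonlinear regression.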

In the case of `CC(C)C[C@H](NC(=O)[C@H]1O[C@@H]1C(=O)O)C(=O)NCCCCN=C(N)N` [E-64], the “reinvasion parasitemia after mechanical rupture of treated schizonts” value [1] is reported as 2–3%.

In the case of `O=C1C(O)=C([C@H]2CC[C@H](c3ccc(Cl)cc3)CC2)C(=O)c2ccccc21` [ATQ, atovaquone], the causal prophylactic protection [2] is given as 100%.

Compound `C[C@H]1[C@@H](O)O[C@@H]2O[C@@]3(C)CC[C@H]4[C@H](C)CC[C@@H]1[C@@]24OO3` [DHA, dihydroartemisinin] has an IC50 [3] of 15.8 nM.
